Structures can show the parent of a compound that is named as a salt.
Tests used:
[1] = test system: MCF7; experiment: Cytotoxicity against human MCF7 cells assessed as cell growth inhibition incubated for 3 days by trypan blue exclusion assay; assay type: functional, cell-based; conditions: MCF7, 72 h
How it was run: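 MCF-7 human breast carcinoma cells; growth inhibition; triplicate experiments.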

[2] = target: Tubulin (Homo sapiens) (UniProt P68371+Q9H4B7+P0DPH7+P68366+Q13509+Q71U36+P04350+Q3ZCM7+P07437+P68363+Q9BQE3+Q6PEY2+Q13885+Q9BVA1+Q9BUF5); experiment: Inhibition of [3H]colchicine binding to tubulin (unknown origin) at 5 uM incubated for 10 mins relative to control; assay type: protein-complex assay
[3] = target: Tubulin; experiment: Inhibition of tubulin (unknown origin) polymerization preincubated for 15 mins followed by GTP addition by turbidity based spectrophotometer analysis; assay type: protein-complex assay, Homo sapiens
[4] = test system: LAMA-84; experiment: Antiproliferative activity against human LAMA-84 cells assessed as cell growth inhibition incubated for 48 hrs by MTT assay; conditions: LAMA-84, 48 h
[5] = test system: LAMA-84; experiment: Antiproliferative activity against human LAMA-84 cells overexpressing BCR/ABL assessed as cell growth inhibition
[6] = test system: OVCAR-8; experiment: Cytotoxicity against human OVCAR-8 cells assessed as cell growth inhibition incubated for 3 days by trypan blue exclusion assay; assay type: functional, cell-based; conditions: OVCAR-8, 72 h
[7] = test system: NCI/ADR-RES; experiment: Cytotoxicity against human NCI/ADR-RES cells overexpressing p-glycoprotein assessed as cell growth inhibition incubated for 3 days by trypan blue exclusion assay; assay type: functional, cell-based; conditions: 72 h

Row | inhibition [2] | IC50 [3] | Compound | IC50 [1] | IC50 [4] | IC50 [5] | IC50 [6] | IC50 [7]
1 | 82% | 1100 nM | COc1cc(C(=O)c2cn(-c3cccc(N)c3)cc2-c2ccccc2)cc(OC)c1OC | 74 nM | – | – | – | –
2 | 24% | 2200 nM | COc1cc(C(=O)c2cn(-c3ccccc3)cc2-c2ccc(C)cc2)cc(OC)c1OC | 280 nM | – | – | – | –
3 | 5.7% | 1600 nM | COc1cc(C(=O)c2cn(-c3ccccc3)cc2-c2cccc(C)c2)cc(OC)c1OC | 450 nM | – | – | – | –
4 | 66% | 1100 nM | COc1cc(C(=O)c2cn(-c3ccccc3)cc2-c2ccccc2)cc(OC)c1OC | 35 nM | – | – | – | –
5 | 79% | 880 nM | COc1cc(C(=O)c2cn(-c3ccc(C)cc3)cc2-c2ccccc2)cc(OC)c1OC | 30 nM | – | – | – | –
6 | – | – | Cc1ccc(NC(=O)c2ccc(CN3CCN(C)CC3)cc2)cc1Nc1nccc(-c2cccnc2)n1 [IMATINIB MESYLATE] | – | 100 nM | 100 nM | – | –
7 | 53% | 630 nM | COc1cc(C(=O)c2cn(-c3ccccc3)cc2-c2cccc(F)c2)cc(OC)c1OC | 57 nM | – | – | – | –
8 | 57% | 390 nM | COc1cc(C(=O)c2cn(-c3ccccc3)cc2-c2cccc(N)c2)cc(OC)c1OC | 28 nM | – | – | 190 nM | 110 nM

— ChEMBL document CHEMBL5252540, “3-Aroyl-1,4-diarylpyrroles Inhibit Chronic Myeloid Leukemia Cell Growth through an Interaction with Tubulin” (ACS Med Chem Lett, 2017)
